# Source: ChEMBL document CHEMBL2311377, “Trisubstituted thiophene analogues of 1-thiazolyl-2-pyrazoline, super oxidase inhibitors and free radical scavengers” (Bioorg Med Chem, 2013)
# How the values were obtained:
# [1] = biological target: T1, Xanthine dehydrogenase/oxidase (Rattus norvegicus, UniProt P22985); assay: Inhibition of Wistar albino rat xanthine oxidase isolated from liver using xanthine as substrate incubated for 15 mins prior to substrate addition by spectrophotometric analysis
# How it was run: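 Xanthine oxidase was prepared from perfused Wistar albino rat liver. The liver was homogenized in ice-cold 0.05 M phosphate (pH 7.8) with 0.1 mM EDTA and spun at 10,000g. The supernatant was precipitated with 60% ammonium sulfate, dialyzed against phosphate pH 6.8, and protein measured by Lowry. Enzyme was preincubated with compound in DMSO in phosphate pH 7.4 at room temperature for 15 min. Uric acid was read at 295 nm; inhibition was relative to DMSO-only control, and IC50 came from linear regression.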
# [2] = system: Radical scavenging activity; assay: Antioxidant activity assessed as inhibition DPPH radical production after 15 mins by spectrophotometric analysis; format: functional
# How it was run: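 Compounds at 1–50 in methanol were mixed with an equal volume of methanolic DPPH. Absorbance was compared with a control of DPPH plus methanol without compound, and results are given as percent radical scavenging.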
# [3] = biological target: T1, Xanthine dehydrogenase/oxidase; assay: Competitive inhibition of Wistar albino rat xanthine oxidase isolated from liver using xanthine as substrate by Lineweaver-Burk plot analysis
# How it was run: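 Inhibition type was assessed with the rat liver XO preparation by varying xanthine substrate across 1–5 and analysing by Lineweaver–Burk plot.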
# T1 sequence (P22985 whole entry, the tested form may be a part): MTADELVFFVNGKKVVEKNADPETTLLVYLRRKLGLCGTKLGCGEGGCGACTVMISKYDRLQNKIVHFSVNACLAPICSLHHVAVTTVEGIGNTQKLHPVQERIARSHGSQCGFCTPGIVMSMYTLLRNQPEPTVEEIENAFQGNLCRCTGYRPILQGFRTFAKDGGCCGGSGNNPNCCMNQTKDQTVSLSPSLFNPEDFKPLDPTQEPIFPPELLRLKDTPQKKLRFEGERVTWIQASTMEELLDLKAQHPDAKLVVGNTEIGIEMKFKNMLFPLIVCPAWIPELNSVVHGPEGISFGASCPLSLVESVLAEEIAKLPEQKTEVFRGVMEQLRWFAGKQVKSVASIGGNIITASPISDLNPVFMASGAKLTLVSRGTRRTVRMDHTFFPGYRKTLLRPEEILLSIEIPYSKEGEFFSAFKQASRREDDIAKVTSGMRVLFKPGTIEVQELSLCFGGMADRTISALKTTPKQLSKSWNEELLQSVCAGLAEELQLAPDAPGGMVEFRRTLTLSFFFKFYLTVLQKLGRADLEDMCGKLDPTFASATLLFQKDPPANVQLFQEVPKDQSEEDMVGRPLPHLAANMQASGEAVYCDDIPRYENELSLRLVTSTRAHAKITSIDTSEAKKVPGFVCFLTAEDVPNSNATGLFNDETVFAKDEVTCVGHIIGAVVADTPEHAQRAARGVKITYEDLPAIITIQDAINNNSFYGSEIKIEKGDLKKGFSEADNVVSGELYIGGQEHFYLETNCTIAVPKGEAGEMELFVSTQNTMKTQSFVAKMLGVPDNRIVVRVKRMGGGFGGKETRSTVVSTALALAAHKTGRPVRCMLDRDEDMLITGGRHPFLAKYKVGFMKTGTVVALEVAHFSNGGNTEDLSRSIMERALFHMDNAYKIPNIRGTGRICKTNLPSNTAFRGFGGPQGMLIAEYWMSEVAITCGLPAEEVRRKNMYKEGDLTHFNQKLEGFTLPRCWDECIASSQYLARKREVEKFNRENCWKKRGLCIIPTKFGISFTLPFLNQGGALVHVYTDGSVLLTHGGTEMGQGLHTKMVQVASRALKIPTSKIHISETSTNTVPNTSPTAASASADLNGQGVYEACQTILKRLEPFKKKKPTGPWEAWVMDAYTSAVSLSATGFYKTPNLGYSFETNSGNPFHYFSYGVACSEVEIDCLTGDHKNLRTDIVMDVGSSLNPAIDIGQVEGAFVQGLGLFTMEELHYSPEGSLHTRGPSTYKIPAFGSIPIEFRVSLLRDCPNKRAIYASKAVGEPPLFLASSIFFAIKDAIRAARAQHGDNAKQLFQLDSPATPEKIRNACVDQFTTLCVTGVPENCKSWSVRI
SMILES,IC50 [1],IC50 [2],inhibition (INH) [3]
CCCCc1nc(Cl)c(C2CC(c3cc(Cl)sc3Cl)=NN2c2nc(-c3ccc(Cl)cc3)cs2)[nH]1 (configuration not stated),26 µM,31.5 µM,–
CCCCc1nc(Cl)c(C2CC(c3cc(Cl)sc3S(N)(=O)=O)=NN2c2nc(-c3ccc(Cl)cc3)cs2)[nH]1 (configuration not stated),23.9 µM,29.3 µM,–
Clc1ccc(-c2csc(N3N=C(c4cc(Cl)sc4Cl)CC3c3ccc(Cl)cc3)n2)cc1 (configuration not stated),36 µM,44.8 µM,–
Clc1ccc(-c2csc(N3N=C(c4cc(Cl)sc4SCc4ccccc4)CC3c3ccc(Cl)cc3)n2)cc1 (configuration not stated),32 µM,41.5 µM,–
NS(=O)(=O)c1sc(Cl)cc1C1=NN(c2nc(-c3ccc(Cl)cc3)cs2)C(c2ccc(Cl)cc2)C1 (configuration not stated),34.2 µM,43 µM,–
Fc1ccc(C2CC(c3cc(Cl)sc3Cl)=NN2c2nc(-c3ccc(Cl)cc3)cs2)cc1 (configuration not stated),> 50 µM,> 50 µM,–
Fc1ccc(C2CC(c3cc(Cl)sc3SCc3ccccc3)=NN2c2nc(-c3ccc(Cl)cc3)cs2)cc1 (configuration not stated),> 50 µM,> 50 µM,–
NS(=O)(=O)c1sc(Cl)cc1C1=NN(c2nc(-c3ccc(Cl)cc3)cs2)C(c2ccc(F)cc2)C1 (configuration not stated),> 50 µM,> 50 µM,–
Oc1ncnc2[nH]ncc12 [ALLOPURINOL],6 µM,–,–

# The remaining molecules from weak to strong by IC50 [2], led by results:
IC50 [1],IC50 [2],inhibition (INH) [3],SMILES
20 µM,21.8 µM,–,CCCCc1nc(Cl)c(C2CC(c3cc(Cl)sc3SCc3ccccc3)=NN2c2nc(-c3ccc(Cl)cc3)cs2)[nH]1 (configuration not stated)
9.4 µM,21.1 µM,–,CN(C)c1ccc(C2CC(c3cc(Cl)sc3Cl)=NN2c2nc(-c3ccc(Cl)cc3)cs2)cc1 (configuration not stated)
8.3 µM,19.3 µM,–,CN(C)c1ccc(C2CC(c3cc(Cl)sc3S(N)(=O)=O)=NN2c2nc(-c3ccc(Cl)cc3)cs2)cc1 (configuration not stated)
6.2 µM,15.6 µM,Active,CN(C)c1ccc(C2CC(c3cc(Cl)sc3SCc3ccccc3)=NN2c2nc(-c3ccc(Cl)cc3)cs2)cc1 (configuration not stated)
–,11.5 µM,–,O=C1O[C@H]([C@@H](O)CO)C(O)=C1O [ASCORBIC ACID]
